Data set [1] in a line: Drug level treated with UTP 5'-O-Palpha,alpha-dithiophosphate at 2 mM at pH 1.7 at room temperature after 23 days by 31P NMR method. In kind it is physicochemical. Particulars: pH 1.7, 552 h, 2000 µM.
Data set [2] addresses T1, Ectonucleoside triphosphate diphosphohydrolase 1 (Homo sapiens) (UniProt P49961).
T1 sequence (whole entry): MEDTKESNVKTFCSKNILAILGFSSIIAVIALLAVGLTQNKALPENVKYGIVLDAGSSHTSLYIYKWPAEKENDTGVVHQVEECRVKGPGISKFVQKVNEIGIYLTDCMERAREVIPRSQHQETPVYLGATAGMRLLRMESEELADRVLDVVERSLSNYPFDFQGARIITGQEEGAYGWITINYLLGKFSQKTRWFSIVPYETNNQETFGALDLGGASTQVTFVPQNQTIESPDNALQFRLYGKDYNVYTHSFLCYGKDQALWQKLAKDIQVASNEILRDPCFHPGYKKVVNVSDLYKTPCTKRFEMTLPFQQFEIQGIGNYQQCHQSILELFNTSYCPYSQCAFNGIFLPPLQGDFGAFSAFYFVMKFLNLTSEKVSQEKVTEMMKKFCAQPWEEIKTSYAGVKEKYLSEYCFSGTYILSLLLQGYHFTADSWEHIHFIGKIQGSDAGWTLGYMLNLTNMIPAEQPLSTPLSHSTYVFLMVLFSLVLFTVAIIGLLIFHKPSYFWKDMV
The data set can be described thus: Activation of human NTPDase1 using ATP as substrate preincubated for 3 mins followed by substrate addition measured after 10 mins by malachite green reagent-based assay relative to control. The procedure, abridged:
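Compound at 100 μM, 3 min preincubation, 100 μM ATP, 10 min. Stopped with malachite green; Pi read at 630 nm. Blank with enzyme added after stop subtracted. Activity with ATP alone taken as 100%.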

For `O=c1ccn([C@@H]2O[C@H](COP(=S)(S)OP(=O)(O)O)[C@@H](O)[C@H]2O)c(=O)[nH]1` (some centres not stated), the Drug metabolism entry in data set [1] is recorded as “Metabolite_Detected”.

`O=c1ccn([C@@H]2O[C@H](COP(=S)(S)OP(=O)(O)OP(=O)(O)O)[C@@H](O)[C@H]2O)c(=O)[nH]1` (some centres not stated) returned an Activity in data set [2] of 7 to 27%.
